The record followed here is the RNAGym collection of RNA variant scans (doi:10.1126/science.aae0568).

B1: tRNA (parent)
chain: GUUCCGUUGGCGUAAUGGUAACGCGUCUCCCUCCUAAGGAGAAGACUGCGGGUUCGAGUCCCGUACGGAACG

This sample holds only a part of the variants without activity.

In this series the parent is B1. In words: yeast fitness relative to wild type (ratio to wild type); higher = fitter; tRNA-Arg(CCU), competitive growth, 37 C, YPD. Summed up: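 Amplicons of the tRNA-Arg(CCU) gene were sequenced, 100-nucleotide paired-end, from the start population and from each end population of a pooled yeast competition. The competition, in six parallel replicates, lasted 24 hours in YPD at 37°C. Fitness relative to wild type was calculated from changes in genotype frequencies. Genotypes had to have ≥ 100 starting reads, and estimates < 0.5 were set to 0.5.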
Consider GUUCCGUUGGUGUAAUGGUAUCGCGUCUCCCUCCUAAGGAAAAGACUGCGGGUUCGAGUCACGUACGGAACG, for which the yeast fitness was not above 0.5. For the variant GUUCCGUUGGUGUAAUGGUAACGCGUCUCCCUCCUGAGGAGAAGACUGCGGGUUCGAGUCCCGUACGGAACG, the yeast fitness is 0.822. As for GUUCCGUUGGUGUAAUGGUAUCGCGUCUCCCUCCUAAGGAGAAGACUGCGGGUACGAGUCCCGUACGGAGCG, the yeast fitness is not above 0.5. On to GUUCCGUUGGUGUAAUGGUACCGCGUCUCCCUCCUAAGGAGGAGACUGCGGGUUCGAGUCCCGUACGGCACG, for which the yeast fitness is not above 0.5.

Take GUUCCGUUGGUGUAAUGGUACCGCGUCUCCCUCCUAUGGAGGAGACUGCGGGUUCGAGUCCCGUACGGCGCG: the yeast fitness was not above 0.5. In the case of GUUCCGUUGGUGUAAUGGUUACGCGUCUCCCUCCUAAGGAGAAAAAUGCGGAUUCGAGUCCCGUAUGGAACG, the yeast fitness was not above 0.5.

In the case of GUUCCGUUGGUGUAAUGGUAACGCGUCUCCCUCCUUCGGAGUAGACUGCGGGUUCGAGUCCCCUACGGAACG, the yeast fitness was not above 0.5. Then GUUCCGUUGGUGUAAUGGUACCGCGUGUCCCUCCUAAGCAGAAGACUGCGGGUUCGAGUCCCGUACGGAACG, with 0.544; and GUUCCGUUGGUGUAAUGGUUACGUGUCUCCCUCCUAAAGAGAAGACUGAGGGUUCGAGUCCCGUACGGAUCG, with not above 0.5. As to GUUCCGUUGGUGUAAUGGUACCGCGUCUCCCUCCUAAGGAGAAGACUGCGGGUUCGAGUCCCGUACGGAGCG, the yeast fitness is not above 0.5. Then GUUCCGUUGGUGUAAUGGUUACGCGUCUCCCUCCUAAGCAGAAGACUGCGGGUGCGAGUCCCGUACGGAACG, with not above 0.5; and GUUCCGUUGGUGUAAUGGUAACGCGUCUCCCUCCUGAGGAGACGACUGCGGGUUCGAGUCCCGUACGGAACG, with 0.546.

Consider GUUCCGUUGGUGUAAUGGUAACGCGUCUCCCUCCUACGGAGAAGACCGCGGGUUCGAGUCCCGUACGGAACG, for which the yeast fitness is 0.706. As for GUUCCGUUGGUGUAAUGGUACCGCGUCUCCCUCCUAAGGAGGAGACUGCGGGUUCGAGUCUCGUACGGAACG, the yeast fitness is not above 0.5. Then GUUCCGUUGGUGUAAUGGUAACGCGUCUCCCUCCUGAGGAGAAGACUGCGGGCUCGAGUCCCGUACGGAACG, with 0.538; and GUUCCGUUGGUGUAAUGGUACCGCGUGUCCCUCCUAAGGAGAAAACUGCGGGUUCGAGUCCCGUUCGGAACG, with not above 0.5; and GUUCCGUUGGUGUAAUGGUGACGGGUCUCCCUCCUAAGGAGAAGACUGCGGGUUCGAGUCCCCUACGGAACG, with not above 0.5. As for GUUCCGUUGGUGUAAUGGUAGCGCGUCUCCCUCCUAAGGAGACGACUGCGGGUUCGAGUCCCGUACGGAACG, the figure is 0.649; as for GUUCCGUUGGUGUAAUGGUUACGCGUCUCCCUCCUAAGGAGAAGACUGCGGGUUCGAGUCCCGUCCGGAACG, not above 0.5; as for GUUCCGUUGGUGUAAUGGUUACGUGUCUACCUCCUAAGGAGAAGACUGCGGGUUCGAGUCCCGUACGGAGCG, not above 0.5.

GUUCCGUUGGUGUAAUGGUAACGCGUCUCCCUCCUACGGAGAAGACCGCGGGUUCGAGUCCCGUACGCAACG: the yeast fitness was not above 0.5. Then GUUCCGUUGGUGUAAUGGUAACGCGUCUCCCUCCUACGGAGAAGACUGCGGGUUCGAGUCCCGUACGGAACG, with 0.724. Consider GUUCCGUUGGUGUAAUGGUAUCGCGUCUCCCUCCUAAGGAGAAGUCUGCGGGUUCGAGUCCCGUACGGAACG, for which the yeast fitness turned out to be 1.15. As for GUUCCGUUGGUGUAAUGGUUACGCGUCUGCCUCCUAAGGAGAAGACGGCGGGUUCGAGUCCCAUACGGAUCG, the yeast fitness is not above 0.5.

On to GUUCCGUUGGUGUAAUGGUAUCGCGUCUCCCUCCUAAGGAGAAGACUGCCGGUUCGAGUCCCGCACGGAACG, for which the yeast fitness was found to be 0.597.

On to GUUCCGUUGGUGUAAUGGUUACGCGUCUCCCUCCUAAGAACAAGAAUGCGGGUUCGAGUCCCGUACGAAACG, for which the yeast fitness was not above 0.5. As for GUUCCGUUGGUGUAAUGGUACGGCGUCUCCCUCCUAAGGAGAAGACUGCGGGUUCGAGUCCCGUACGGAACG, the figure is 0.657. Take GUUCCGUUGGUGUAAUGGUGACGCGUCUCCCUCCUAAGGAGAAGACGGCGGGUUCGAAUCCCGUACGGAACG: the yeast fitness is not above 0.5. Then GUUCCGUUGGUGUAAUGGUAGCGCGUCUCCCUCCUAAGGAGAAGACUGCGGGUUUGAGUCCCGUACGGAACG, with 0.593; and GUUCCGUUGGUGUAAUGGUAUCGCGUCUCCCUCCUAAGGAGAAGAAUGCGGGUUCGAGUCCCGUACGGAACG, with 0.685. As for GUUCCGUUGGUGUAAUGGUUACGUGUCUACCCCCUAAGGAGAAGACUGCGGGUUCGAGUCCCGUACGGAGCG, the yeast fitness was not above 0.5.

Regarding GUUCCGUUGGUGUAAUGGUAUCGCGUCUCCCUCCUAAGGAGAAGACUGCGGGUUCGAGUCCCGUAUGGAACG, the yeast fitness came to 0.816. GUUCCGUUGGUGUAAUGGUAUCGCGUCUCCCUCCUAAGGAGGAGACUGCGGGUUCGAGUACCGUACGGAACG: the yeast fitness is not above 0.5. GUUCCGUUGGUGUAAUGGUAACGCGUCUCCCUCCUGAGGAGAAGACUGCGGGUUCGAGUGCCGUACGGACCG: the yeast fitness is not above 0.5. Then GUUCCGUUGGUGUAAUGGUUAAGCGUCUCCCUCCUAAGGAGAAGACUGCGGGUUCGAGUCCCGUACGGAACG, with not above 0.5; and GUUCCGUUGGUGUAAUGGUAUCGCGUCUCCCUCGUAAGGAGAAGACUGCGGGUUCAAGUCCCGUACGGAACG, with not above 0.5; and GUUCCGUUGGUGUAAUGGUUACGCGUCUCCCUCCUAAGAAGAAGACUGCGGGUUCGAGUCCCGUCCGGAACG, with 0.533. For GUUCCGUUGGUGUAAUGGUACCGCGUCUCCCUCCUAAGGAGGAGACUGCGGGUUCGAGUCCCGUACGGCGCG, the yeast fitness came to 0.563. Consider GUUCCGUUGGUGUAAUGGUACCGCGUUUCCCUCCUAAGGAGGAGACUGCGGGUUCGAGUCCCGUACGGCGCG, for which the yeast fitness was not above 0.5. As to GUUCCGUUGGUGUAAUGGUUACGCGUCUCCCUCCUAAGGAGAAGACUGCGGGUUCGAGUUCCGUACGGAACG, the yeast fitness is not above 0.5. Then GUUCCGUUGGUGUAAUGGUACCGCGUCUCCCUCCUAAGGAGAAGACUGCGGGUUCGAGUCCCGUACAGAACG, with 0.597; and GUUCCGUUGGUGUAAUGGUACCGCGUCUCCCUCCUCAGGAGAAGACUGCGGGUUCGAGUCCCGUACGGAUCG, with not above 0.5; and GUUCCGUUGGUGUAAUGGUAGCGAGUCUCCCUCCUAAGGAGAAGACUGCGGAUUCGAGUCCCGUACGGAACG, with not above 0.5. In the case of GUUCCGUUGGUGUAAUGGUACAGCGUCUCCCUCCUAAGGAGAAGACUGCGGGUUCGAGUCCCGUAAGGAACG, the yeast fitness is not above 0.5. As for GUUCCGUUGGUGUAAUGGUAACGCGUCUCCCUCCUAGGGAGAAGACUGCGGCUUCGAGUCCCGUACGGAUCG, the figure is not above 0.5; as for GUUCCGUUGGUGUAAUGGUAUUGCGUCUCCCUCCUAAGGAGAAGACUGCGGGUUCGAGUCCCGUACGGAACG, 0.673.

For GUUCCGUUGGUGUAAUGGUACCGCGUCUCCCUCCUAAGGAGCAAACUGCGGGUACGAGUCCUGUACGGAACG, the yeast fitness is not above 0.5. Consider GUUCCGUUGGUGUAAUGGUGACGCGUCUCCCUCGUAAGGCGAAGACUGCGCGUUCGAGUCCCGUACGGAACG, for which the yeast fitness was not above 0.5. As to GUUCCGUUGGUGUAAUGGUACCGCGUGUCCCUCCUAAGCAGAAGACUGCGGGUUCGAGUCCCGUAUGGAACG, the yeast fitness was not above 0.5. Take GUUCCGUUGGUGUAAUGGUUACGCGUCUCCCUCCUAAAGAGAAGACUGCGAGUACGAGUCCCGUACGGAACG: the yeast fitness was 0.527. As for GUUCCGUUGGUGUAAUGGUAACGCGUCUCCCUCCUGAGGAAAAGACUGUGGGUUCGAGUCCCAUACGGAACG, the yeast fitness is not above 0.5.

On to GUUCCGUUGGUGUAAUGGUAUCGCGUCUCCCUCCUAAGGAAAAGACUGCGGGUUCGCGUCCCGUACGGAACG, for which the yeast fitness is not above 0.5. Turning to GUUCCGUUGGUGUAAUGGUUACGUGUCUCCCUGCUAAGGAGAAGACAGUGGGUUCGAGUCCCGUACGGAACG, the yeast fitness turned out to be 0.557. As for GUUCCGUUGGUGUAAUGGUAACGCGUCUCCCUCCUCAGGAGAAGACUGCGGGUUCGAGUCCCGAACGGACCG, the figure is not above 0.5; as for GUUCCGUUGGUGUAAUGGUAGCGAGUCUCCCUCCUAAGGAGAAGACUGCGGGUUCGAGUCCCGUACGGAACG, 0.529. Then GUUCCGUUGGUGUAAUGGUAUCGCGUCUCCCUCCUAAGGAGAAGACUGCGGGUUCGAGUCACGUACGGAUCG, with not above 0.5. GUUCCGUUGGUGUAAUGGUAUCGCGUCUCCCUCCUAAGGAGAAGACUGCGGGUUCGAGUCCCGUACGGGACG: the yeast fitness was found to be 0.712. For the variant GUUCCGUUGGUGUAAUGGUAACGCGUCUCCCUCCUGAGGAGAAGCCUGCGGGUUCGAGUCCCGUACGGAACG, the yeast fitness is 0.807. As for GUUCCGUUGGUGUAAUGGUAGCGAGUCUCCCUCCUAAGGAGAAGACUGCGGAUUCGAGUACCGUACGGGACG, the figure is 0.523; as for GUUCCGUUGGUGUAAUGGUACCGCGUCUCCCUCCAAAGGAGUAGAGUGCGGGUUCGAGUCCCGUACGGAACG, not above 0.5. As to GUUCCGUUGGUGUAAUGGUAACGCGUCUCCCUCCUUAGGAGAAGACUCCGGGUUCGAGUCCCGUACGGAACG, the yeast fitness was 0.632. For GUUCCGUUGGUGUAAUGGUAACGCGUCUCCCUCCUACGGAGAAGACUGUGGGUUCGAGUCCCGUACGGAACG, the yeast fitness was not above 0.5. For GUUCCGUUGGUGUAAUGGUUACGUGUCUACCUCCUAAGGAGAAGACUGUGGGUUCGAGUCCCGUACGGAGCG, the yeast fitness is not above 0.5.

For the variant GUUCCGUUGGUGUAAUGGUAACGCGUCUCCCUCCUUAGGAGAAGACUCCGGGUCCGAGUCCCGUACGGAACG, the yeast fitness is not above 0.5. As for GUUCCGUUGGUGUAAUGGUAUCGCGUCUCCCUCCAUAGGAGAAGACUGCGGGUUCGAGUCCCGUACGGAACG, the figure is not above 0.5; as for GUUCCGUUGGUGUAAUGGUAACGCGUCUCCCUCCUAGGGAGAAGACUGUGGGUUCGAGUCCCGUACGGCACG, not above 0.5; as for GUUCCGUUGGUGUAAUGGUAGCGCGUCUUCCUCCUAAGGAGAAGACUGCGGGUUGGAGUCCCGUACGGAACG, not above 0.5. Then GUUCCGUUGGUGUAAUGGUUACGCGUCUCACUCCUAAAGAGAAGACUGCGAGUACGAGUCCCGUACGGAACG, with not above 0.5. In the case of GUUCCGUUGGUGUAAUGGUAACGCGUCUCCCUCCUACGGAGAAGCCUGCGGGUUCGAGUCCCGUACGGAACG, the yeast fitness stood at 0.576. As for GUUCCGUUGGUGUAAUGGUACCGCGUCUCCCUCCUAAGGAGAAGACUGCGGGUUCGAGUCCCGUACGGAACG, the figure is 0.714. As for GUUCCGUUGGUGUAAUGGUAACGCGUCUCCCUCCUCAGGAGAAGACUGCGGGUUCGAGUCUCGUACGGAACG, the figure is not above 0.5; as for GUUCCGUUGGUGUAAUGGUAACGCGUCUCCCUCCUCAGGAGAAGACUGCGGGUUCGAGUCCCGUCUGGAACG, 0.558; as for GUUCCGUUGGUGUAAUGGUUAAGCGUCUCCCUCCUAAGGAGAAGACUGCGGGGUCGAGUCCCGUACGGAACG, not above 0.5. GUUCCGUUGGUGUAAUGGUAUCGCGUCUCGCUCCUAAGGAGGAGACUGCGGGUUCGAGUCCCGUACGGAACG: the yeast fitness worked out at 0.755. As for GUUCCGUUGGUGUAAUGGUUACGCGUCUCCCUCCUAAGAAGAAGACUGCGGGUUCGAGUCCCGUACGGAACG, the figure is not above 0.5.
